Data as given in ChEMBL document CHEMBL3244095, “Synthesis and antitumor activity of 5-azacytosine arabinoside” (J Med Chem, 1979).

Tests used:
L1210 [1] = test: Antitumor activity in mouse L1210 cells allografted in CDF1 mouse assessed as increase in life span at 80 mg/kg, ip administered as qd for 9 days relative to control; assay type: functional; details: 216 h, route intraperitoneal
Summary of the method: (§1)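 CDF1 mice inoculated ip with 10^5 L1210 leukemia cells on day 0; compounds in 0.9% saline given ip once daily days 1–9 (nine injections) across a dose-response range. Antitumor activity = mean increase in life span over untreated controls, expressed as % ILS; duplicate experiments, with drug-related deaths and weight loss monitored.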

L1210 [2] = test: Antitumor activity in mouse L1210 cells allografted in CDF1 mouse assessed as increase in life span at 40 mg/kg, ip administered as qd for 9 days relative to control; assay type: functional; details: 216 h, route intraperitoneal; summary of the method: as §1
L1210 [3] = test: Antitumor activity in mouse L1210 cells allografted in CDF1 mouse assessed as increase in life span at 25 mg/kg, ip administered as qd for 9 days relative to control; assay type: functional; details: 216 h, route intraperitoneal; summary of the method: as §1
L1210 [4] = test: Antitumor activity in mouse L1210 cells allografted in CDF1 mouse assessed as increase in life span at 20 mg/kg, ip administered as qd for 9 days relative to control; assay type: functional; details: 216 h, route intraperitoneal; summary of the method: as §1
L1210 [5] = test: Antitumor activity in mouse L1210 cells allografted in CDF1 mouse assessed as increase in life span at 12.5 mg/kg, ip administered as qd for 9 days relative to control; assay type: functional; details: 216 h, route intraperitoneal; summary of the method: as §1
L1210 [6] = test: Antitumor activity in mouse L1210 cells allografted in CDF1 mouse assessed as increase in life span at 10 mg/kg, ip administered as qd for 9 days relative to control; assay type: functional; details: 216 h, route intraperitoneal; summary of the method: as §1
L1210 [7] = test: Antitumor activity in mouse L1210 cells allografted in CDF1 mouse assessed as increase in life span at 6.25 mg/kg, ip administered as qd for 9 days relative to control; assay type: functional; details: 216 h, route intraperitoneal; summary of the method: as §1
L1210 [8] = test: Antitumor activity in mouse L1210 cells allografted in CDF1 mouse assessed as increase in life span at 5 mg/kg, ip administered as qd for 9 days relative to control; assay type: functional; details: 216 h, route intraperitoneal; summary of the method: as §1
L1210 [9] = test: Antitumor activity in mouse L1210 cells allografted in CDF1 mouse assessed as increase in life span at 3.12 mg/kg, ip administered as qd for 9 days relative to control; assay type: functional; details: 216 h, route intraperitoneal; summary of the method: as §1
Mus musculus [10] = test: Toxicity in CDF1 mouse assessed as change in body weight at 200 mg/kg, ip measured on day 5 relative to control; assay type: organism-based; design: dose 200 mg/kg, route intraperitoneal; details: in vivo
Summary of the method: (§2)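 CDF1 mice were implanted ip with 10^5 L1210 leukemia cells on day 0. Drug in 0.9% saline was given ip once daily on days 1–9 (nine injections) in a dose-response design. Body weight was compared with untreated tumor-bearing controls. The work was done as duplicate experiments.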

Mus musculus [11] = test: Toxicity in CDF1 mouse assessed as change in body weight at 100 mg/kg, ip measured on day 5 relative to control; assay type: organism-based; design: dose 100 mg/kg, route intraperitoneal; details: in vivo; summary of the method: as §2
Mus musculus [12] = test: Toxicity in CDF1 mouse assessed as change in body weight at 80 mg/kg, ip measured on day 5 relative to control; assay type: organism-based; design: dose 80 mg/kg, route intraperitoneal; details: in vivo; summary of the method: as §2
Mus musculus [13] = test: Toxicity in CDF1 mouse assessed as change in body weight at 50 mg/kg, ip measured on day 5 relative to control; assay type: organism-based; design: dose 50 mg/kg, route intraperitoneal; details: in vivo; summary of the method: as §2
Mus musculus [14] = test: Toxicity in CDF1 mouse assessed as change in body weight at 40 mg/kg, ip measured on day 5 relative to control; assay type: organism-based; design: dose 40 mg/kg, route intraperitoneal; details: in vivo; summary of the method: as §2
Mus musculus [15] = test: Toxicity in CDF1 mouse assessed as change in body weight at 25 mg/kg, ip measured on day 5 relative to control; assay type: organism-based; design: dose 25 mg/kg, route intraperitoneal; details: in vivo; summary of the method: as §2
Mus musculus [16] = test: Toxicity in CDF1 mouse assessed as change in body weight at 20 mg/kg, ip measured on day 5 relative to control; assay type: organism-based; design: dose 20 mg/kg, route intraperitoneal; details: in vivo; summary of the method: as §2
Mus musculus [17] = test: Toxicity in CDF1 mouse assessed as change in body weight at 12.5 mg/kg, ip measured on day 5 relative to control; assay type: organism-based; design: dose 12.5 mg/kg, route intraperitoneal; details: in vivo; summary of the method: as §2
Mus musculus [18] = test: Toxicity in CDF1 mouse assessed as change in body weight at 10 mg/kg, ip measured on day 5 relative to control; assay type: organism-based; design: dose 10 mg/kg, route intraperitoneal; details: in vivo; summary of the method: as §2
Mus musculus [19] = test: Toxicity in CDF1 mouse assessed as change in body weight at 6.25 mg/kg, ip measured on day 5 relative to control; assay type: organism-based; design: dose 6.25 mg/kg, route intraperitoneal; details: in vivo; summary of the method: as §2
Mus musculus [20] = test: Toxicity in CDF1 mouse assessed as change in body weight at 5 mg/kg, ip measured on day 5 relative to control; assay type: organism-based; design: dose 5 mg/kg, route intraperitoneal; details: in vivo; summary of the method: as §2
Mus musculus [21] = test: Toxicity in CDF1 mouse assessed as change in body weight at 3.12 mg/kg, ip measured on day 5 relative to control; assay type: organism-based; design: dose 3.12 mg/kg, route intraperitoneal; details: in vivo; summary of the method: as §2
[22] = Half life of the compound; assay type: physicochemical
L1210 [23] = test: Antitumor activity in mouse L1210 cells allografted in CDF1 mouse assessed as increase in life span at 200 mg/kg, ip administered as qd for 9 days relative to control; assay type: functional; details: 216 h, route intraperitoneal; summary of the method: as §1
L1210 [24] = test: Antitumor activity in mouse L1210 cells allografted in CDF1 mouse assessed as increase in life span at 100 mg/kg, ip administered as qd for 9 days relative to control; assay type: functional; details: 216 h, route intraperitoneal; summary of the method: as §1
L1210 [25] = test: Antitumor activity in mouse L1210 cells allografted in CDF1 mouse assessed as increase in life span at 50 mg/kg, ip administered as qd for 9 days relative to control; assay type: functional; details: 216 h, route intraperitoneal; summary of the method: as §1
L1210 [26] = test: Antitumor activity in mouse L1210 cells allografted in CDF1 mouse assessed as increase in life span at 1.56 mg/kg, ip administered as qd for 9 days relative to control; assay type: functional; details: 216 h, route intraperitoneal; summary of the method: as §1
L1210 [27] = test: Antitumor activity in mouse L1210 cells allografted in CDF1 mouse assessed as increase in life span at 0.78 mg/kg, ip administered as qd for 9 days relative to control; assay type: functional; details: 216 h, route intraperitoneal; summary of the method: as §1
Mus musculus [28] = test: Toxicity in CDF1 mouse assessed as change in body weight at 1.56 mg/kg, ip measured on day 5 relative to control; assay type: organism-based; design: dose 1.56 mg/kg, route intraperitoneal; details: in vivo; summary of the method: as §2
Mus musculus [29] = test: Toxicity in CDF1 mouse assessed as change in body weight at 0.78 mg/kg, ip measured on day 5 relative to control; assay type: organism-based; design: dose 0.78 mg/kg, route intraperitoneal; details: in vivo; summary of the method: as §2
[30] = Drug degradation in water solution at 25 degC after 4 hrs by reverse phase liquid chromatography; assay type: physicochemical; details: read-out: Drug degradation
Summary of the method: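 Nucleoside in water solution held at 25 °C; the loss of parent compound over time was measured by LC analysis. Degradation was read at 4 h.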

[31] = Drug degradation in water solution at 25 degC after 5.5 hrs by reverse phase liquid chromatography; assay type: physicochemical; details: read-out: Drug degradation
Summary of the method: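 Parent held at 25 °C and sampled over time. Its disappearance was fitted to a first-order rate equation, and the fraction lost was taken at 5.5 h from that fit.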

## Nc1ccn([C@@H]2O[C@H](CO)[C@@H](O)[C@@H]2O)c(=O)n1 [CYTARABINE]
L1210 [1]
  ILS at 80 mg/kg: 92%
L1210 [2]
  ILS at 40 mg/kg: 123%
L1210 [3]
  ILS at 25 mg/kg: 121%
L1210 [4]
  ILS at 20 mg/kg: 127%
L1210 [5]
  ILS at 12.5 mg/kg: 91%
L1210 [6]
  ILS at 10 mg/kg: 84%
L1210 [7]
  ILS at 6.25 mg/kg: 34%
L1210 [8]
  ILS at 5 mg/kg: 47%
L1210 [9]
  ILS at 3.12 mg/kg: 28%
Mus musculus [10]
  Activity: Non-toxic
Mus musculus [11]
  Activity: Non-toxic
Mus musculus [12]
  Activity: -1.8 g
Mus musculus [13]
  Activity: -1.8 g
Mus musculus [14]
  Activity: -1 g
Mus musculus [15]
  Activity: 0 g
Mus musculus [16]
  Activity: -0.3 g
Mus musculus [17]
  Activity: -0.4 g
Mus musculus [18]
  Activity: -0.2 g
Mus musculus [19]
  Activity: 0.3 g
Mus musculus [20]
  Activity: 0.4 g
Mus musculus [21]
  Activity: 0.3 g
[22]
  half-life: 34 h

## Nc1ncn([C@@H]2O[C@H](CO)[C@@H](O)[C@@H]2O)c(=O)n1 [FAZARABINE]
L1210 [23]
  ILS at 200 mg/kg: 19%
L1210 [24]
  ILS at 100 mg/kg: 80%
L1210 [25]
  ILS at 50 mg/kg: 92%
L1210 [3]
  ILS at 25 mg/kg: 58%
L1210 [5]
  ILS at 12.5 mg/kg: 58%
L1210 [7]
  ILS at 6.25 mg/kg: 41%
L1210 [9]
  ILS at 3.12 mg/kg: 28%
L1210 [26]
  ILS at 1.56 mg/kg: 66%
L1210 [27]
  ILS at 0.78 mg/kg: 39%
Mus musculus [10]
  Activity: -2.8 g
Mus musculus [11]
  Activity: -4 g
Mus musculus [13]
  Activity: -3.3 g
Mus musculus [15]
  Activity: -4 g
Mus musculus [17]
  Activity: -3.7 g
Mus musculus [19]
  Activity: -2.5 g
Mus musculus [21]
  Activity: -3.3 g
Mus musculus [28]
  Activity: -1.3 g
Mus musculus [29]
  Activity: -1.2 g
[30]
  degraded at 4 h: 15%

## Nc1ncn([C@@H]2O[C@H](CO)[C@@H](O)[C@H]2O)c(=O)n1 [AZACITIDINE]
L1210 [7]
  ILS at 6.25 mg/kg: 1%
L1210 [9]
  ILS at 3.12 mg/kg: 33%
L1210 [26]
  ILS at 1.56 mg/kg: 66%
L1210 [27]
  ILS at 0.78 mg/kg: 26%
Mus musculus [17]
  Activity: Toxic
Mus musculus [19]
  Activity: -6.1 g
Mus musculus [21]
  Activity: -5.3 g
Mus musculus [28]
  Activity: -1.3 g
Mus musculus [29]
  Activity: -2 g
[31]
  degraded at 5.5 h: 15%
